Assay results reported in ChEMBL document CHEMBL1146929, “Biological evaluation of a multi-targeted small molecule inhibitor of tumor-induced angiogenesis” (Bioorg Med Chem Lett, 2006).
pIC50: −log10 of the molar value.

What was measured:
[1] = target: Vascular endothelial growth factor receptor 2 (Homo sapiens, UniProt P35968); assay: Inhibitory activity against recombinant human KDR
[2] = target: Platelet-derived growth factor receptor (Homo sapiens, UniProt P09619+P16234); assay: Inhibitory activity against recombinant human PDGFR; format: protein-complex assay
Ephrin type-B receptor 3 = target: T1, Ephrin type-B receptor 3 (Homo sapiens, UniProt P54753); assay: Inhibitory activity against EphB3
T1 sequence (P54753 whole entry): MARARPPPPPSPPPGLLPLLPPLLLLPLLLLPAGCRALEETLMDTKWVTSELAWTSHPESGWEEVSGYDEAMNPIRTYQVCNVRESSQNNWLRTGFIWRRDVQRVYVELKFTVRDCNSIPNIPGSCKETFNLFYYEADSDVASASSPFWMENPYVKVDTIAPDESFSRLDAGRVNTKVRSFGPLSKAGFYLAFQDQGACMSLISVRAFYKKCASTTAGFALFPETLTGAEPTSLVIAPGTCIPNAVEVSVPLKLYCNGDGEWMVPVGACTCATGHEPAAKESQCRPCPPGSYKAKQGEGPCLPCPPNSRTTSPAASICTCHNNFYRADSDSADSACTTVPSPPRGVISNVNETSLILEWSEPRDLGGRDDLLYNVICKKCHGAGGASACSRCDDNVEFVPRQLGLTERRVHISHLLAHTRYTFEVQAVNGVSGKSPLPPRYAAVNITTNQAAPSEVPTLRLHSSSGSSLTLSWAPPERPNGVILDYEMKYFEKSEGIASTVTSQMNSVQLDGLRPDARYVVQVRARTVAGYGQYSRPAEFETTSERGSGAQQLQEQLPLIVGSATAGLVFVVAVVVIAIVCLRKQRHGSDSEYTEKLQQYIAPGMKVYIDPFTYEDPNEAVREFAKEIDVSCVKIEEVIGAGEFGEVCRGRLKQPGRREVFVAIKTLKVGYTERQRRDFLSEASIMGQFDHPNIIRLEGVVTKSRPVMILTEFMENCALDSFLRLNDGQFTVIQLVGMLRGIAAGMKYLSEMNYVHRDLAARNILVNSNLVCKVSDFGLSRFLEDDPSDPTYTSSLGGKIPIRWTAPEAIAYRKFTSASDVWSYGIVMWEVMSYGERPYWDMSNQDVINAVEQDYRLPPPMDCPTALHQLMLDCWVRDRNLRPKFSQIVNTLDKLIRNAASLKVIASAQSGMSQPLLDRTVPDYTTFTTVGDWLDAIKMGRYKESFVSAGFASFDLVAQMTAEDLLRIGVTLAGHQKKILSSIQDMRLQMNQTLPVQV
Outline: (§1)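 IMAP fluorescence-polarization kinase assay: phosphorylated fluorescent peptide substrate binds immobilized metal beads, giving a measure of kinase activity. Reactions were run with ATP at three times the Km of each kinase.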

[3] = target: cAMP-dependent protein kinase (PKA) (Homo sapiens, UniProt P22694+P17612+P22612); assay: Inhibitory activity against PKA; format: protein assay; outline: as §1
[4] = target: Mitogen-activated protein kinase 1 (Homo sapiens, UniProt P28482); assay: Inhibitory activity against Erk2
Chain of Mitogen-activated protein kinase 1 (P28482 whole entry): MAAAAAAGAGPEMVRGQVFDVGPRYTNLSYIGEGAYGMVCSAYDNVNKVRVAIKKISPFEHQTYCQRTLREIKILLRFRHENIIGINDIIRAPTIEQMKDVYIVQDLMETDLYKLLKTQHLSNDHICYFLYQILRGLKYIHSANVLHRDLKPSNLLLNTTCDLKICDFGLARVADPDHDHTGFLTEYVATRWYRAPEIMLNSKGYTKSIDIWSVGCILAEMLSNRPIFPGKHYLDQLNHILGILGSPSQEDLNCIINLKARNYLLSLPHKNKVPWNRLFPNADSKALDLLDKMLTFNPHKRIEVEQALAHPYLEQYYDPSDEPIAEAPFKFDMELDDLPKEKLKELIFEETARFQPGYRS
Outline: (§2)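 IMAP homogeneous fluorescence-polarisation kinase assay: phosphorylated fluorescent peptide substrate binds immobilised metal beads, read as kinase activity. Reactions run at ATP three times the Km for each enzyme.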

[5] = target: Protein kinase C alpha type (Homo sapiens, UniProt P17252); assay: Inhibitory activity against PKC alpha; outline: as §2
[6] = target: Protein kinase C delta type (Homo sapiens, UniProt Q05655); assay: Inhibitory activity against PKC delta; outline: as §1
Chain of Protein kinase C delta type (Q05655 whole entry): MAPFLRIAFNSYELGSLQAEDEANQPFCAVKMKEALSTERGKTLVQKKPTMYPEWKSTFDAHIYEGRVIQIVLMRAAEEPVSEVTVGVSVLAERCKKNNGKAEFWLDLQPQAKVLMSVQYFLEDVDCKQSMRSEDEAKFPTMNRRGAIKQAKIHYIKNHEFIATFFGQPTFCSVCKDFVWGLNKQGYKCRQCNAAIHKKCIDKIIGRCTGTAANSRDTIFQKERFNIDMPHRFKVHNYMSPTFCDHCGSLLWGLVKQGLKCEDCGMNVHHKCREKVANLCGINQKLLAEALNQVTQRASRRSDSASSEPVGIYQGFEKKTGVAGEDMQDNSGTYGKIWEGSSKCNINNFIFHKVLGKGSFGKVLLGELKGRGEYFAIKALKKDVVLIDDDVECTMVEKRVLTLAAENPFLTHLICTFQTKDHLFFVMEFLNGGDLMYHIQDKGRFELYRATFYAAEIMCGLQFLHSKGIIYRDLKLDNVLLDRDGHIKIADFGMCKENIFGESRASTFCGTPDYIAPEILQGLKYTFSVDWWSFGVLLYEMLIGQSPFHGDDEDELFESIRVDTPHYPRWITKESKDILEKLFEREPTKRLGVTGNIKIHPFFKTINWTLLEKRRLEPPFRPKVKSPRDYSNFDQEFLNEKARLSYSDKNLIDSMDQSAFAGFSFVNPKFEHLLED

[7] = target: Cyclin-dependent kinase 1/cyclin B (Homo sapiens, UniProt P06493); assay: Inhibition of CDK1/cyclinB; format: protein-complex assay; outline: as §1
[8] = target: T2, Serine/threonine-protein kinase Sgk1 (Homo sapiens, UniProt O00141); assay: Inhibitory activity against SGK; outline: as §1
T2 sequence (O00141 whole entry): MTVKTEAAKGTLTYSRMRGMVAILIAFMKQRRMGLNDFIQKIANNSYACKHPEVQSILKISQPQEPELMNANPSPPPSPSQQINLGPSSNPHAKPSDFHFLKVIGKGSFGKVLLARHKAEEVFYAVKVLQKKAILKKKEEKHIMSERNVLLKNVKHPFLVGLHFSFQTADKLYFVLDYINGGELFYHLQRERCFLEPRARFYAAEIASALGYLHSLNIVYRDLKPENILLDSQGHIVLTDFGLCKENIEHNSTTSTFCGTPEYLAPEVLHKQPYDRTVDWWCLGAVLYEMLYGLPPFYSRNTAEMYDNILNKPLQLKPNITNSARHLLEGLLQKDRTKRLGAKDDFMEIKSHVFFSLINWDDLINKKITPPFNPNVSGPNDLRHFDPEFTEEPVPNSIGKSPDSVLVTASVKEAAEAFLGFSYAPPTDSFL

[9] = target: RAC-alpha serine/threonine-protein kinase (Homo sapiens, UniProt P31749); assay: Inhibitory activity against AKT; outline: as §1
Chain of RAC-alpha serine/threonine-protein kinase (P31749 whole entry): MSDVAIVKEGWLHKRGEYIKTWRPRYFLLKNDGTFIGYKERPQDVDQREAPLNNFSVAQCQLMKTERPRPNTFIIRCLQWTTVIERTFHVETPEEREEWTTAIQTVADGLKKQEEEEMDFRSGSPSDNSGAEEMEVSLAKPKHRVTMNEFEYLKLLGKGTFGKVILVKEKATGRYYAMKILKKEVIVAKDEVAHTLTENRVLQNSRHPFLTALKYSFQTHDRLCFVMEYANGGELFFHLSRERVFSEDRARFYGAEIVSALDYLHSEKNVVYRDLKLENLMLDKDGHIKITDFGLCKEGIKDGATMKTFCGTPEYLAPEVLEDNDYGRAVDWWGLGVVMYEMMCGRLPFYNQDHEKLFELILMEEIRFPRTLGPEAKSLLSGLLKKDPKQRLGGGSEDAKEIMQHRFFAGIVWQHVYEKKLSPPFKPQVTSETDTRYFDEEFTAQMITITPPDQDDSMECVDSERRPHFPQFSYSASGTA

HUVEC [10] = assay: Inhibitory activity against VEGF-induced proliferation of HUVEC cells; format: functional, cell-based; conditions: Homo sapiens
Outline: (§3)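 HUVECs were grown to subconfluence, serum-starved for 24 h, then given compound for 2 h before stimulation with 20 ng/mL VEGF or 5 ng/mL bFGF. BrdU label was added after 20 h with compound. Incorporation was read 4 h later with a peroxidase anti-BrdU antibody and colorimetric detection. IC50 came from a single experiment in duplicate.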

[11] = Volume of distribution in nude mice at 10 mg/kg, iv; format: ADME, organism-based; set-up: dose 10 mg/kg, route intravenous; conditions: mouse, in vivo, read-out: Vdss
Outline: (§4)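 Single doses given iv and orally. Mice (athymic nude) received 10 mg/kg iv, with bleeds at 1, 5, 15, 30 min and 1-24 h, and 50 or 200 mg/kg po, with bleeds at 5 min-24 h. Wistar rats received 5 mg/kg iv through a femoral arterial catheter, with jugular bleeds to 24 h, and 50 or 200 mg/kg po, with bleeds to 48 h. The iv vehicle was 2% DMA/10% PEG400/88% of 40% HPBCD and the oral vehicle 2% Klucel LF/0.1% Tween 80. EDTA plasma was assayed by LC-MS/MS against a calibration of 1-2000 ng/mL.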

[12] = Half life in nude mice at 10 mg/kg, iv; format: ADME, organism-based; set-up: dose 10 mg/kg, route intravenous; conditions: mouse, in vivo; outline: as §4
[13] = Clearance in Wistar rat at 5 mg/kg, iv; format: ADME, organism-based; set-up: dose 5 mg/kg, route intravenous; conditions: in vivo; outline: as §4
[14] = AUC in Wistar rat at 5 mg/kg, iv; format: ADME, organism-based; set-up: dose 5 mg/kg, route intravenous; conditions: plasma; outline: as §4
[15] = Volume of distribution in Wistar rat at 5 mg/kg, iv; format: ADME, organism-based; set-up: dose 5 mg/kg, route intravenous; conditions: in vivo, read-out: Vdss; outline: as §4
[16] = Half life in Wistar rat at 5 mg/kg, iv; format: ADME, organism-based; set-up: dose 5 mg/kg, route intravenous; conditions: in vivo; outline: as §4
[17] = AUC in nude mice at 50 mg/kg, po; format: ADME, organism-based; set-up: dose 50 mg/kg, route oral; conditions: mouse, plasma; outline: as §4
[18] = AUC in nude mice at 200 mg/kg, po; format: ADME, organism-based; set-up: dose 200 mg/kg, route oral; conditions: mouse, plasma; outline: as §4
[19] = Cmax in nude mice at 50 mg/kg, po; format: ADME, organism-based; set-up: dose 50 mg/kg, route oral; conditions: mouse, in vivo; outline: as §4
[20] = Cmax in nude mice at 200 mg/kg, po; format: ADME, organism-based; set-up: dose 200 mg/kg, route oral; conditions: mouse, in vivo; outline: as §4
[21] = Half life in nude mice at 50 mg/kg, po; format: ADME, organism-based; set-up: dose 50 mg/kg, route oral; conditions: mouse, in vivo; outline: as §4
[22] = Half life in nude mice at 200 mg/kg, po; format: ADME, organism-based; set-up: dose 200 mg/kg, route oral; conditions: mouse, in vivo; outline: as §4
[23] = AUC in Wistar rat at 50 mg/kg, po; format: ADME, organism-based; set-up: dose 50 mg/kg, route oral; conditions: plasma; outline: as §4
[24] = AUC in Wistar rat at 200 mg/kg, po; format: ADME, organism-based; set-up: dose 200 mg/kg, route oral; conditions: plasma; outline: as §4
[25] = Cmax in Wistar rat at 50 mg/kg, po; format: ADME, organism-based; set-up: dose 50 mg/kg, route oral; conditions: in vivo; outline: as §4
[26] = Cmax in Wistar rat at 200 mg/kg, po; format: ADME, organism-based; set-up: dose 200 mg/kg, route oral; conditions: in vivo; outline: as §4
[27] = Half life in Wistar rat at 50 mg/kg, po; format: ADME, organism-based; set-up: dose 50 mg/kg, route oral; conditions: in vivo; outline: as §4
[28] = Half life in Wistar rat at 200 mg/kg, po; format: ADME, organism-based; set-up: dose 200 mg/kg, route oral; conditions: in vivo; outline: as §4
Mus musculus [29] = assay: Inhibition of tumor growth in nude mice implanted with H460a cells at 50 mg/kg, po after 28 days; format: functional; conditions: 672 h
Mus musculus [30] = assay: Inhibition of tumor growth in nude mice implanted with H460a cells at 100 mg/kg, po after 28 days; format: functional; conditions: 672 h
Mus musculus [31] = assay: Inhibition of tumor growth in nude mice implanted with H460a cells at 200 mg/kg, po after 28 days; format: functional; conditions: 672 h
Mus musculus [32] = assay: Inhibition of VEGF-induced corneal angiogenesis in C57/BL6 mice at 50 mg/kg, po after 7 days; format: functional; conditions: C57/BL6, Cornea, 168 h
Outline: (§5)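 VEGF-containing pellets were implanted in the cornea of C57/BL6 mice. Cohorts were dosed orally bid at 12.5, 50 or 200 mg/kg for 7 days, after which the area of corneal angiogenesis (mm2) was quantified against vehicle. Body weight was monitored throughout.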

HUVEC [33] = assay: Inhibitory activity against bFGF-induced proliferation of HUVEC cells; format: functional, cell-based; conditions: Homo sapiens; outline: as §3
HCT-116 = assay: Antiproliferative activity against HCT116 by MTT assay; format: functional, cell-based; conditions: Homo sapiens
Outline: (§6)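 Exponentially growing HCT116 or H460a tumor cells were plated and held overnight at 37 C before compound was added. Proliferation was read as MTT formazan formation during a 2.5 h incubation 6 days after plating. IC50 came from a single experiment run in duplicate.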

NCI-H460 = assay: Antiproliferative activity against H460a by MTT assay; format: functional, cell-based; conditions: Homo sapiens; outline: as §6
[34] = Clearance in nude mice at 10 mg/kg, iv; format: ADME, organism-based; set-up: dose 10 mg/kg, route intravenous; conditions: mouse, in vivo; outline: as §4
[35] = AUC in nude mice at 10 mg/kg, iv; format: ADME, organism-based; set-up: dose 10 mg/kg, route intravenous; conditions: mouse, plasma; outline: as §4
Mus musculus [36] = assay: Inhibition of VEGF-induced corneal angiogenesis in C57/BL6 mice at 200 mg/kg, po after 7 days; format: functional; conditions: C57/BL6, Cornea, 168 h; outline: as §5

Chain of Vascular endothelial growth factor receptor 2 (P35968 whole entry): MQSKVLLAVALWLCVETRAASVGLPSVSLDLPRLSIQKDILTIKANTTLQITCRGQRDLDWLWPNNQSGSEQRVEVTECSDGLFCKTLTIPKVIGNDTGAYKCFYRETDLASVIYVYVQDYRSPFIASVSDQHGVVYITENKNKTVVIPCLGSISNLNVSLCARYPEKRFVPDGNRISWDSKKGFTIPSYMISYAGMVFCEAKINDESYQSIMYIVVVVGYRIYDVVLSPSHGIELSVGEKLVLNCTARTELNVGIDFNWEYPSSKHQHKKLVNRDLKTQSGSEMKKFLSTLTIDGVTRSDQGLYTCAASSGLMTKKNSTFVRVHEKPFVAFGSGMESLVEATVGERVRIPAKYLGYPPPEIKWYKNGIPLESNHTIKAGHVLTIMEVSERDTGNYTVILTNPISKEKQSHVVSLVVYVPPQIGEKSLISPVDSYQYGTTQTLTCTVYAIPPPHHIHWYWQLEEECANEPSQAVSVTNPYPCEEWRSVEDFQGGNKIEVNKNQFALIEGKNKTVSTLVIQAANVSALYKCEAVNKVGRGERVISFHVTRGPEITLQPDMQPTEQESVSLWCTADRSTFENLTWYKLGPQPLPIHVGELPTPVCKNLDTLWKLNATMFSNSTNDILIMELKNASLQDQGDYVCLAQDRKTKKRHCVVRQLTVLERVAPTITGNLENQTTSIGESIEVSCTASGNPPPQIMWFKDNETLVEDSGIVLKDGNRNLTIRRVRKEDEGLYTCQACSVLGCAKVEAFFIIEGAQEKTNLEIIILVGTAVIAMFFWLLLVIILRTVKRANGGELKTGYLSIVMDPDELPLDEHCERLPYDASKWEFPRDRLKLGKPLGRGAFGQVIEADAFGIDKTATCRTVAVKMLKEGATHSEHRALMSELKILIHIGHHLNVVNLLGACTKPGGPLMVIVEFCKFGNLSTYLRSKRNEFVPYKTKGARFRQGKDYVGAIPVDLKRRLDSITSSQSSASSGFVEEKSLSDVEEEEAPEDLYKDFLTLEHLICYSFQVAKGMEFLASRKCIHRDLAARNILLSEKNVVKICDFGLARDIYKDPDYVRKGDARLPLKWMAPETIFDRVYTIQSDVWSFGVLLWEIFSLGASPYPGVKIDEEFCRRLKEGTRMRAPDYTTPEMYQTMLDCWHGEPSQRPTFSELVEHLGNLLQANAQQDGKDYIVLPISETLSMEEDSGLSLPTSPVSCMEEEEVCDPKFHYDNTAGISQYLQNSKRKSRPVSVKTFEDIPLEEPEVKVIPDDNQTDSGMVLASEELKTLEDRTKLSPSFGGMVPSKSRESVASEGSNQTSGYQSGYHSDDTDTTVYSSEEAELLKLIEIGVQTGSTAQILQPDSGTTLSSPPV

COc1ccc(N2Cc3cnc(Nc4ccc(F)cc4)nc3N(C3CC[C@@H](O)C3)C2=O)cc1 (single isomer, unassigned)
pIC50 [1]: 7.30 | pIC50 [2]: 7.08 | pIC50 (Ephrin type-B receptor 3): 5.90 | IC50 [3]: 9010 nM | pIC50 [4]: 4.90 | pIC50 [5]: < 3.90 | pIC50 [6]: < 3.90 | pIC50 [7]: < 3.90 | pIC50 [8]: < 3.90 | pIC50 [9]: < 3.90 | pIC50 (HUVEC [10]): 7.46 | Vd [11]: 1.9 L/kg | half-life [12]: 2 h | clearance [13]: 32.5 mL/min/kg | AUC [14]: 2770 ng·h/mL | Vd [15]: 3.7 L/kg | half-life [16]: 4.3 h | AUC [17]: 96500 ng·h/mL | AUC [18]: 260000 ng·h/mL | Cmax [19]: 29100 ng/mL | Cmax [20]: 82600 ng/mL | half-life [21]: 1.9 h | half-life [22]: 1.7 h | AUC [23]: 40900 ng·h/mL | AUC [24]: 285000 ng·h/mL | Cmax [25]: 3160 ng/mL | Cmax [26]: 10300 ng/mL | half-life [27]: 5 h | half-life [28]: 7.8 h | inhibition in vivo at 50 mg/kg (Mus musculus [29]): 78% | inhibition in vivo at 100 mg/kg (Mus musculus [30]): 87% | inhibition in vivo at 200 mg/kg (Mus musculus [31]): 95% | inhibition in vivo at 50 mg/kg (Mus musculus [32]): 67% | pIC50 (HUVEC [33]): 6.83 | pIC50 (HCT-116): 5.52 | pIC50 (NCI-H460): 5.60 | clearance [34]: 13.8 mL/min/kg | AUC [35]: 12100 ng·h/mL | inhibition in vivo at 200 mg/kg (Mus musculus [36]): 91%
